Data on eight compounds can be found in PMC8320078 (ACS Omega, 2021).

One assay is described as follows: ABTS assay. The settings on record: isolated compounds; mean ± SD. The method in brief: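 ABTS radical-scavenging capacity of isolated compounds, from a modified literature method. Activity was read from a trolox calibration curve (7.78–1000 μM) and expressed as trolox equivalents (μM TE/mM). Ascorbic acid and quercetin served as positive controls, MeOH as negative control. Each sample was run in triplicate (n = 3); values are mean ± SD.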

The nature of the next assay: FRAP assay. Conditions: isolated compounds; mean ± SD. The method in brief: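 FRAP: Fe3+ is reduced to Fe2+, which TPTZ chelates to form the Fe2+-TPTZ complex. Activity of isolated compounds was read from a trolox standard curve (7.78–1000 μM) and expressed as μM TE/mM. Quercetin and ascorbic acid were positive controls, MeOH the negative control. Triplicate runs (n = 3); mean ± SD.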

The next assay in a line: DPPH assay. Conditions: mean ± SD; for DPPH assay TEAC: isolated compounds. The method in brief: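 Reduction of the DPPH free radical by extracts, fractions or isolated compounds, done in 96-well format following a published procedure. Quercetin and ascorbic acid were positive controls and MeOH the negative control. Runs were in triplicate (n = 3), reported as mean ± SD. Total antioxidant capacity was expressed as trolox equivalent antioxidant capacity (TEAC).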
For orientation: The DPPH test is a chemical assay of radical scavenging.

Assay [1] deals with formation of AGEs induced by glucose or methylglyoxal. Conditions: at 100 μM; cited from earlier work.
The subject of assay [2] is formation of advanced glycation end products (AGEs), BSA-methylglyoxal model. Briefly: BSA-methylglyoxal antiglycation assay. It counts as biochemical, bovine. Conditions: read-out: BSA-methylglyoxal model IC50; isolated compounds; mean ± SD.
Assay [3] deals with formation of advanced glycation end products (AGEs), BSA-fructose model. The assay is described as follows: BSA-fructose antiglycation assay. It is filed as biochemical, bovine. Conditions: read-out: BSA-fructose model IC50; isolated compounds; mean ± SD.
The next assay has as its target α-glucosidase (yeast) (Saccharomyces cerevisiae, UniProt P53341). The assay is described as follows: Inhibition of α-glucosidase. It counts as biochemical. The settings on record: read-out: α-glucosidase assay IC50; yeast enzyme; mean ± SD.
Assay [4] concerns the target T1, porcine pancreatic lipase (PPL) (Sus scrofa, UniProt P00591).
T1 sequence (P00591 1-450): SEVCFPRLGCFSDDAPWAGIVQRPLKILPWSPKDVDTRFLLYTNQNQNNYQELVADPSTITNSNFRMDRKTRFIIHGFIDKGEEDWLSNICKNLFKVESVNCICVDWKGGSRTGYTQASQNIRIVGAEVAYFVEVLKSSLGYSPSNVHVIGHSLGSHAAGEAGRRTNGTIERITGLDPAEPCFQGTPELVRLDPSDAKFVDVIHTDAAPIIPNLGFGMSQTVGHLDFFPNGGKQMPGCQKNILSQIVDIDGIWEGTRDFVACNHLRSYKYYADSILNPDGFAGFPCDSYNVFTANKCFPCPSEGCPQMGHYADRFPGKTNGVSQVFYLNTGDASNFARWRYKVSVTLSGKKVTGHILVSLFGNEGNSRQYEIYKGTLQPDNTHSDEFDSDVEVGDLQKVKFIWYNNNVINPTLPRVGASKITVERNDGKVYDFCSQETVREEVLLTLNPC
Briefly: Inhibition of pancreatic lipase. It is filed as biochemical. The settings on record: read-out: lipase assay IC50, mean ± SD.

α-glucosidase (yeast), sequence (P53341 whole entry): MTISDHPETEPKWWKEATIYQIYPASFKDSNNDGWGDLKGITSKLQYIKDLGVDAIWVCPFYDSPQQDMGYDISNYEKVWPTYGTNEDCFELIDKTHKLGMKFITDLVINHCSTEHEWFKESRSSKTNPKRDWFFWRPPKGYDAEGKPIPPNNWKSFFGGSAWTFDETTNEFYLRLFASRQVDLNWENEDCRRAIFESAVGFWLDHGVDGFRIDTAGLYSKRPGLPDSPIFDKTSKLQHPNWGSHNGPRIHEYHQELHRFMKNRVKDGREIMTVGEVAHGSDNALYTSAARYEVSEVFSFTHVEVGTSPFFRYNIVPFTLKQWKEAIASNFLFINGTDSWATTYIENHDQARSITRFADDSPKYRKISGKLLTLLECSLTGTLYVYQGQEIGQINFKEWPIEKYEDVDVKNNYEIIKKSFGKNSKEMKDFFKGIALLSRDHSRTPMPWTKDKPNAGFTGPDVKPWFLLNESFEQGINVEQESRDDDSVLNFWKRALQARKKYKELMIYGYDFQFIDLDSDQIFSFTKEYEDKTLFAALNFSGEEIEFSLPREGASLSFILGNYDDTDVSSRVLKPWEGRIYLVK

Take `O=C1O[C@H]([C@@H](O)CO)C(O)=C1O` [ascorbic acid, reference compound]: the “ABTS assay TEAC” value in “ABTS assay” is listed as 1132.84 ± 20.25 μM TE/mM. In “FRAP assay”, the “FRAP assay TEAC” value is recorded as 1195.58 ± 4.41 μM TE/mM. Moreover, in the assay “DPPH assay” (extracts/fractions), the “DPPH assay EC50” value stood at 2.76 ± 1.63 µg/mL. Besides, in the assay “DPPH assay”, the “DPPH assay TEAC” value is reported as 802.73 ± 32.63 μM TE/mM.
`O=c1cc(-c2ccc(O)cc2)oc2cc(O)c([C@@H]3O[C@H](CO)[C@@H](O)[C@H](O)[C@H]3O)c(O)c12` [isovitexin]: in assay [1], the “efficacy against formation of AGEs” value is recorded as “over 85%”.
For the compound `CC[C@H](CC[C@@H](C)[C@H]1CC[C@H]2[C@@H]3CC=C4C[C@@H](O)CC[C@]4(C)[C@H]3CC[C@]12C)C(C)C` [β-sitosterol], the “ABTS assay TEAC” value in the assay “ABTS assay” is 3.42 ± 9.77 μM TE/mM. Further, the “FRAP assay TEAC” value in the assay “FRAP assay” is 13.50 ± 3.48 μM TE/mM. For the same compound, the “DPPH assay TEAC” value in the assay “DPPH assay” worked out at 37.87 ± 11.03 μM TE/mM. The IC50 in assay [2] and in assay [3] was > 1300 µM each time.
Turning to `O=c1c(O)c(-c2ccc(O)c(O)c2)oc2cc(O)cc(O)c12` [quercetin, reference compound], in the assay “ABTS assay”, the “ABTS assay TEAC” value was 1435.38 ± 14.02 μM TE/mM. Further, the “FRAP assay TEAC” value in the assay “FRAP assay” is 1373.75 ± 35.39 μM TE/mM. In addition, the “DPPH assay TEAC” value in the assay “DPPH assay” is given as 953.94 ± 4.17 μM TE/mM. The 50% inhibitory concentration (IC50) (usually the concentration at which inhibition is half-maximal) in assay [2] is 847.3 ± 1.04 µM; in assay [3] it was 50.6 ± 3.9 µM.
`O=c1cc(-c2ccc(O)cc2)oc2c([C@@H]3O[C@H](CO)[C@@H](O)[C@H](O)[C@H]3O)c(O)cc(O)c12` [vitexin]: the “efficacy against formation of AGEs” value in assay [1] is recorded as “over 85%”.
As to “12β-O-benzoyl 3β,8β,12β,14β,20-pentahydroxy-(20S)-pregn-5-ene-3-O-β-D-glucopyranosyl-(1 → 4)-O-β-D-digitaloside [compound 1]”, the “ABTS assay TEAC” value in “ABTS assay” worked out at 12.14 ± 14.86 μM TE/mM. Besides, the “FRAP assay TEAC” value in “FRAP assay” was found to be 17.96 ± 4.25 μM TE/mM. Moreover, the “DPPH assay TEAC” value in the assay “DPPH assay” was 43.30 ± 3.12 μM TE/mM. The IC50 in assay [2] is > 1300 µM; in assay [3], 502 ± 70.9 µM; on α-glucosidase (yeast) it was 920 ± 20 µM; in assay [4], > 100 µM.
With `CO[C@@H]1[C@@H](O)[C@H](O[C@H]2CC[C@@]3(C)C(=CC[C@]4(O)[C@@H]3CC[C@]3(C)[C@@H]([C@H](C)O[C@@H]5O[C@H](CO)[C@@H](O)[C@H](OC(=O)CC(C)C)[C@H]5O)CC[C@@]34O)C2)O[C@H](C)[C@@H]1O[C@@H]1O[C@H](CO)[C@@H](O)[C@H](O)[C@H]1O` [compound 2, 3β,8β,14β,20-tetrahydroxy-(20S)-pregn-5-ene-3-O-β-D-glucopyranosyl-(1 → 4)-O-β-D-digitaloside-20-O-3-Isoval-β-D-glucopyranoside], the “ABTS assay TEAC” value in the assay “ABTS assay” is recorded as 9.19 ± 15.59 μM TE/mM. In addition, the “FRAP assay TEAC” value in “FRAP assay” was found to be 23.08 ± 1.89 μM TE/mM. Also, the “DPPH assay TEAC” value in “DPPH assay” is 30.27 ± 2.70 μM TE/mM. Besides, the results for the IC50 (in assay [2]; at α-glucosidase (yeast); in assay [4]) were > 1300 µM, 670 ± 10 µM and > 100 µM, respectively.
On to `CC[C@H](CC[C@@H](C)[C@H]1CC[C@H]2[C@@H]3CC=C4C[C@@H](O[C@@H]5O[C@H](CO)[C@@H](O)[C@H](O)[C@H]5O)CC[C@]4(C)[C@H]3CC[C@]12C)C(C)C` [β-sitosterol-glucoside], for which the “ABTS assay TEAC” value in the assay “ABTS assay” amounted to 11.81 ± 7.07 μM TE/mM. In addition, in “FRAP assay”, the “FRAP assay TEAC” value stood at 66.21 ± 16.25 μM TE/mM. Besides, in “DPPH assay”, the “DPPH assay TEAC” value worked out at 36.27 ± 10.39 μM TE/mM. For the same compound, the half-maximal inhibitory concentration (IC50) in assay [2] was > 1300 µM; in assay [3] it was 1032 ± 2.48 µM.
